Measured values: ChEMBL document CHEMBL3616444, “Design, synthesis and pharmacological evaluation of pyrimidobenzothiazole-3-carboxylate derivatives as selective L-type calcium channel blockers” (Bioorg Med Chem, 2015)
pIC50: −log10 of the molar value.

Key:
Rattus norvegicus [1] = experiment: Antihypertensive activity in Norwegian albino rat model of DOCA-salt-induced hypertension assessed as inhibition of systolic blood pressure at 10 mg/kg, po after 2 hrs by non-invasive tail cuff method relative to control; assay type: functional
Summary of the method: (§1)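 DOCA-salt hypertensive rats; systolic pressure by tail cuff after 10 mg/kg, recorded hourly from 0 to 10 h; percent inhibition computed. Data as mean ± SEM, repeated-measures ANOVA.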

Rattus norvegicus [2] = experiment: Antihypertensive activity in Norwegian albino rat assessed as inhibition of systolic blood pressure at 10 mg/kg, po after 4 hrs by invasive carotid artery cannulation method relative to control; assay type: functional
Rattus norvegicus [3] = experiment: Antihypertensive activity in Norwegian albino rat assessed as inhibition of systolic blood pressure at 10 mg/kg, po after 0.15 hrs by invasive carotid artery cannulation method relative to control; assay type: functional
Rattus norvegicus [4] = experiment: Antihypertensive activity in Norwegian albino rat model of DOCA-salt-induced hypertension assessed as inhibition of systolic blood pressure at 10 mg/kg, po after 1 hr by non-invasive tail cuff method relative to control; assay type: functional; summary of the method: as §1
Rattus norvegicus [5] = experiment: Antihypertensive activity in Norwegian albino rat assessed as inhibition of systolic blood pressure at 10 mg/kg, po after 3 hrs by invasive carotid artery cannulation method relative to control; assay type: functional
Rattus norvegicus [6] = experiment: Antihypertensive activity in Norwegian albino rat model of DOCA-salt-induced hypertension assessed as inhibition of systolic blood pressure at 10 mg/kg, po after 5 hrs by non-invasive tail cuff method relative to control; assay type: functional; summary of the method: as §1
Rattus norvegicus [7] = experiment: Antihypertensive activity in Norwegian albino rat model of DOCA-salt-induced hypertension assessed as inhibition of systolic blood pressure at 10 mg/kg, po after 10 hrs by non-invasive tail cuff method relative to control; assay type: functional; summary of the method: as §1
Rattus norvegicus [8] = experiment: Antihypertensive activity in Norwegian albino rat assessed as inhibition of systolic blood pressure at 10 mg/kg, po after 0.3 hrs by invasive carotid artery cannulation method relative to control; assay type: functional
Rattus norvegicus [9] = experiment: Antihypertensive activity in Norwegian albino rat assessed as inhibition of systolic blood pressure at 10 mg/kg, po after 2 hrs by invasive carotid artery cannulation method relative to control; assay type: functional
Rattus norvegicus [10] = experiment: Gastrointestinal toxicity in Norwegian rat assessed as ulcerative index at 50 mg/kg, po after 17 hrs; assay type: organism-based; conditions: in vivo
Rattus norvegicus [11] = experiment: Antihypertensive activity in Norwegian albino rat model of DOCA-salt-induced hypertension assessed as inhibition of systolic blood pressure at 10 mg/kg, po after 9 hrs by non-invasive tail cuff method relative to control; assay type: functional; summary of the method: as §1
Rattus norvegicus [12] = experiment: Antihypertensive activity in Norwegian albino rat assessed as inhibition of systolic blood pressure at 10 mg/kg, po after 1 hr by invasive carotid artery cannulation method relative to control; assay type: functional
physchem = conditions: buffer, pH 7.4
Rattus norvegicus [13] = experiment: Antihypertensive activity in Norwegian albino rat model of DOCA-salt-induced hypertension assessed as inhibition of systolic blood pressure at 10 mg/kg, po after 3 hrs by non-invasive tail cuff method relative to control; assay type: functional; summary of the method: as §1
Rattus norvegicus [14] = experiment: Antihypertensive activity in Norwegian albino rat model of DOCA-salt-induced hypertension assessed as inhibition of systolic blood pressure at 10 mg/kg, po after 7 hrs by non-invasive tail cuff method relative to control; assay type: functional; summary of the method: as §1
[15] = Inhibition of porcine kidney ACE assessed as reduction in hippuryl-histidyl-leucine hydrolysis to hippuric acid release incubated for 30 mins high-throughput colorimetric method; parameters: species or system Sus scrofa
Summary of the method: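 Porcine kidney ACE in 1 M sodium borate buffer pH 8.2 with 0.3 M NaCl and 5 mM HHL substrate (stock); 37 °C for 30 min, stopped with 1 M HCl. Released hippuric acid complexed with pyridine and benzene sulfonyl chloride, cooled on ice, yellow colour read at 410 nm; IC50 from log plots, at least five determinations per concentration.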

Rattus norvegicus [16] = experiment: Antihypertensive activity in Norwegian albino rat model of DOCA-salt-induced hypertension assessed as inhibition of systolic blood pressure at 10 mg/kg, po after 8 hrs by non-invasive tail cuff method relative to control; assay type: functional; summary of the method: as §1
[17] = biological target: Myosin light chain kinase, smooth muscle (Homo sapiens, UniProt Q15746); experiment: Inhibition of MLCK (unknown origin) incubated for 15 mins using [gamma-32P]-ATP by scintillation counting method; conditions: for pIC50: read-out: IC50; for IC50: read-out: pIC50 (converted)
Summary of the method: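 Active MLCK thawed on ice with kinase assay and dilution buffers and substrate; reaction with γ-32P-ATP incubated 15 min at 30 °C in a water bath, spotted on phosphocellulose P81 paper, washed three times ~10 min in 1% phosphoric acid. Radioactivity by scintillation counting, blank-corrected cpm converted to specific activity (nmol/min/mg); IC50 from log plots, at least five determinations per concentration.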

Rattus norvegicus [18] = experiment: Antihypertensive activity in Norwegian albino rat model of DOCA-salt-induced hypertension assessed as inhibition of systolic blood pressure at 10 mg/kg, po after 6 hrs by non-invasive tail cuff method relative to control; assay type: functional; summary of the method: as §1
Rattus norvegicus [19] = experiment: Antihypertensive activity in Norwegian albino rat model of DOCA-salt-induced hypertension assessed as inhibition of systolic blood pressure at 10 mg/kg, po after 4 hrs by non-invasive tail cuff method relative to control; assay type: functional; summary of the method: as §1
[20] = Elimination half life in Sprague-Dawley rat at 10 mg/kg, iv by HPLC method; assay type: ADME, organism-based; conditions: in vivo, read-out: beta t1/2 (converted)
[21] = Retention time of the compound by HPLC method; assay type: physicochemical
Summary of the method: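 HPLC run with 20 µl injection, 1.0 ml/min flow, 25 °C, detection at 343 nm or 258 nm depending on compound.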

[22] = Cmax in Sprague-Dawley rat at 20 mg/kg, po by HPLC method; assay type: ADME, organism-based; parameters: dose 20 mg/kg, route oral; conditions: in vivo
[23] = AUC (0 to infinity) in Sprague-Dawley rat at 20 mg/kg, po by HPLC method; assay type: ADME, organism-based; parameters: dose 20 mg/kg, route oral, time infinity; conditions: in vivo
[24] = Elimination half life in Sprague-Dawley rat at 20 mg/kg, po by HPLC method; assay type: ADME, organism-based; conditions: in vivo, read-out: beta t1/2 (converted)
[25] = Tmax in Sprague-Dawley rat at 20 mg/kg, po by HPLC method; assay type: ADME, organism-based; conditions: in vivo
[26] = Oral bioavailability in Sprague-Dawley rat at 20 mg/kg by HPLC method; assay type: ADME, organism-based; conditions: in vivo
[27] = Cmax in Sprague-Dawley rat at 10 mg/kg, iv by HPLC method; assay type: ADME, organism-based; parameters: dose 10 mg/kg, route intravenous; conditions: in vivo
[28] = AUC (0 to infinity) in Sprague-Dawley rat at 10 mg/kg, iv by HPLC method; assay type: ADME, organism-based; parameters: dose 10 mg/kg, route intravenous, time infinity; conditions: in vivo
[29] = Retardation factor of the compound by HPTLC method; assay type: physicochemical
Summary of the method: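 Pre-coated silica gel 60 F254 plates (200 µm layer); 5 µl sample applied as 5 mm bands; toluene/acetonitrile (9:1) mobile phase, ascending development to 90 mm in a chamber pre-saturated 15 min.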

Rattus norvegicus [30] = experiment: Antihypertensive activity in Norwegian albino rat assessed as inhibition of diastolic blood pressure at 10 mg/kg, po after 0.15 hrs by invasive carotid artery cannulation method relative to control
Rattus norvegicus [31] = experiment: Antihypertensive activity in Norwegian albino rat assessed as inhibition of diastolic blood pressure at 10 mg/kg, po after 3 hrs by invasive carotid artery cannulation method relative to control
Rattus norvegicus [32] = experiment: Antihypertensive activity in Norwegian albino rat assessed as inhibition of diastolic blood pressure at 10 mg/kg, po after 1 hr by invasive carotid artery cannulation method relative to control
Rattus norvegicus [33] = experiment: Antihypertensive activity in Norwegian albino rat assessed as inhibition of diastolic blood pressure at 10 mg/kg, po after 2 hrs by invasive carotid artery cannulation method relative to control
Rattus norvegicus [34] = experiment: Antihypertensive activity in Norwegian albino rat assessed as inhibition of diastolic blood pressure at 10 mg/kg, po after 4 hrs by invasive carotid artery cannulation method relative to control
Rattus norvegicus [35] = experiment: Antihypertensive activity in Norwegian albino rat assessed as inhibition of diastolic blood pressure at 10 mg/kg, po after 0.3 hrs by invasive carotid artery cannulation method relative to control

Chain of Myosin light chain kinase, smooth muscle (Q15746 whole entry): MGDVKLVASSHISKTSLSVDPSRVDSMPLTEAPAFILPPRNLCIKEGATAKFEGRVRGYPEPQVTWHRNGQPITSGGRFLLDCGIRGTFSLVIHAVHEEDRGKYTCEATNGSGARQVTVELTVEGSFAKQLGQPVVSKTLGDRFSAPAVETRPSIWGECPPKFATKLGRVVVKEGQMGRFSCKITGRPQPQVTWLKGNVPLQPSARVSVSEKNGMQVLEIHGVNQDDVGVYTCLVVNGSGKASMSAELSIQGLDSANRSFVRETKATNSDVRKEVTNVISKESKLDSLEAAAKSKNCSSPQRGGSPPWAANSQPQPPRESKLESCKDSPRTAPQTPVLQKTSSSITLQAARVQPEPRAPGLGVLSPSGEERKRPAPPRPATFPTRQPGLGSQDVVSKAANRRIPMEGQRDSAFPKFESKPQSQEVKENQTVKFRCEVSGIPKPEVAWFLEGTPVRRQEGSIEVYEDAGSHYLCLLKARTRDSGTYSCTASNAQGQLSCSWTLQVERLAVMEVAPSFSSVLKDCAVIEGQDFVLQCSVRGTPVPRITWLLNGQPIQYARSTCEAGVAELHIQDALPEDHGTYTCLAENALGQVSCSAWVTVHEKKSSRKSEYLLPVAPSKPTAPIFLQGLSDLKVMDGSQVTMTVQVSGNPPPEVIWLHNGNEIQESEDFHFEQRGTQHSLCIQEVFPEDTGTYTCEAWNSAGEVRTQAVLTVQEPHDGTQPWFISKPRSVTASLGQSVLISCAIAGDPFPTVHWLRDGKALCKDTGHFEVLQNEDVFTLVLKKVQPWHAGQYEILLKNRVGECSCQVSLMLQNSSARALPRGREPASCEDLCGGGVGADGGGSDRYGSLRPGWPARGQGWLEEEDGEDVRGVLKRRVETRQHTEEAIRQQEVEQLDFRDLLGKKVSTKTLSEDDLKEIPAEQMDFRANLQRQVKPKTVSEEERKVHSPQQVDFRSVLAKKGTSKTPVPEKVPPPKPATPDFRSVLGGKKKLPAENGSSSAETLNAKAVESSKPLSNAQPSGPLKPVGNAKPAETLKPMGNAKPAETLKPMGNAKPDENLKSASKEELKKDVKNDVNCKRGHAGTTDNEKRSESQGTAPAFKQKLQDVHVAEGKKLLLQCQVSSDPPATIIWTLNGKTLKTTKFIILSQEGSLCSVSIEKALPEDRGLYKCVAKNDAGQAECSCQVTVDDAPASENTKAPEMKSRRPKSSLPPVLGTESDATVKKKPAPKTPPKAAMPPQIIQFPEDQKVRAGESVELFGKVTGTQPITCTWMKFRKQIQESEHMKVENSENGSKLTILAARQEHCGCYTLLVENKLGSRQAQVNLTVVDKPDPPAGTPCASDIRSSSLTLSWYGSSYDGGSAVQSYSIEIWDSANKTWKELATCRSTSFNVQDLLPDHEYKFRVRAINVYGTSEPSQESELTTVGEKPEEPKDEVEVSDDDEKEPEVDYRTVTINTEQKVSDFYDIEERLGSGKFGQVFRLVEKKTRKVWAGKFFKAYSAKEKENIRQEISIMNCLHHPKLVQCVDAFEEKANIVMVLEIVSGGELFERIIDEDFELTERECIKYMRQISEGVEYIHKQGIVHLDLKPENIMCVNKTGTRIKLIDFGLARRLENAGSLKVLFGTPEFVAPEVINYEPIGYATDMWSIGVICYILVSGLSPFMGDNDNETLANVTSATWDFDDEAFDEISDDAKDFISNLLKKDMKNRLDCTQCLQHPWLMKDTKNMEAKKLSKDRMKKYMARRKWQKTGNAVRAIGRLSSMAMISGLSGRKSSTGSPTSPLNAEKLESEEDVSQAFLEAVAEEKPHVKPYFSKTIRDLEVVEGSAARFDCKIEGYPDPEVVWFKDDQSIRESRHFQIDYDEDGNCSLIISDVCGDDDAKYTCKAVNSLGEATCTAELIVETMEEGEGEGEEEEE

Row | logD (physchem) | pIC50 [15] | pIC50 [17] | Structure (SMILES) | inhibition in vivo at 10 mg/kg (Rattus norvegicus [1]) | inhibition in vivo at 10 mg/kg (Rattus norvegicus [2]) | inhibition in vivo at 10 mg/kg (Rattus norvegicus [3]) | inhibition in vivo at 10 mg/kg (Rattus norvegicus [4]) | inhibition in vivo at 10 mg/kg (Rattus norvegicus [5]) | inhibition in vivo at 10 mg/kg (Rattus norvegicus [6]) | inhibition in vivo at 10 mg/kg (Rattus norvegicus [7]) | inhibition in vivo at 10 mg/kg (Rattus norvegicus [8]) | inhibition in vivo at 10 mg/kg (Rattus norvegicus [9]) | UI (Rattus norvegicus [10]) | inhibition in vivo at 10 mg/kg (Rattus norvegicus [11]) | inhibition in vivo at 10 mg/kg (Rattus norvegicus [12]) | inhibition in vivo at 10 mg/kg (Rattus norvegicus [13]) | inhibition in vivo at 10 mg/kg (Rattus norvegicus [14]) | inhibition in vivo at 10 mg/kg (Rattus norvegicus [16]) | inhibition in vivo at 10 mg/kg (Rattus norvegicus [18]) | inhibition in vivo at 10 mg/kg (Rattus norvegicus [19]) | other results
1 | 4.64 | < 4.00 | 5.67 | COC(=O)C1=C(C)N=C2Sc3ccccc3N2C1c1ccc(OC)cc1 (stereo not drawn) | 1.78% | 42.5% | 4.42% | 1.33% | 31% | 24.4% | 48.9% | 7.08% | 27% | 0.54 | 40% | 15.9% | 13.3% | 31.1% | 35.6% | 25.3% | 20% | IC50 [17]: 46700 µM
2 | 4.49 | < 4.00 | 5.69 | COC(=O)C1=C(C)N=C2Sc3ccccc3N2C1c1ccc([N+](=O)[O-])cc1 (stereo not drawn) | 4.87% | 48.7% | 2.21% | 0% | 31% | 27% | 46.9% | 4.42% | 24.8% | 0.2 | 46.9% | 15.9% | 13.7% | 40.3% | 42.5% | 38% | 24.8% | IC50 [17]: 49000 µM
3 | 3.89 | < 4.00 | 5.44 | COC(=O)C1=C(C)N=C2Sc3ccccc3N2C1c1ccc(O)c(OC)c1 (stereo not drawn) | 5.41% | 42.5% | 4.42% | 0.9% | 31% | 27.5% | 41% | 7.08% | 27% | 0.2 | 40.1% | 15.9% | 13.1% | 36.5% | 37.8% | 32.4% | 19.8% | IC50 [17]: 27200 µM
4 | 4.57 | < 4.00 | 5.68 | CCOC(=O)C1=C(C)N=C2Sc3ccccc3N2C1c1cccc([N+](=O)[O-])c1 (stereo not drawn) | 10.2% | 52.4% | 4% | 4.89% | 42.2% | 23.1% | 51.1% | 20% | 28.9% | 0.2 | 47.1% | 21.8% | 14.2% | 37.8% | 41.8% | 27.6% | 19.1% | half-life [20]: 150 min; Retention_time [21]: 3.045 min; Cmax [22]: 400 ng/mL; AUC(0-inf) [23]: 840 ng·h/mL; half-life [24]: 324 min; Tmax [25]: 30 min; bioavailability [26]: 56.8%; Cmax [27]: 1630 ng/mL; AUC(0-inf) [28]: 1480 ng·h/mL; Rf [29]: 4.2; IC50 [17]: 47600 µM

Row | Structure (SMILES) | logD (physchem) | pIC50 [15] | pIC50 [17] | inhibition in vivo at 10 mg/kg (Rattus norvegicus [1]) | inhibition in vivo at 10 mg/kg (Rattus norvegicus [2]) | inhibition in vivo at 10 mg/kg (Rattus norvegicus [3]) | inhibition in vivo at 10 mg/kg (Rattus norvegicus [4]) | inhibition in vivo at 10 mg/kg (Rattus norvegicus [5]) | inhibition in vivo at 10 mg/kg (Rattus norvegicus [6]) | inhibition in vivo at 10 mg/kg (Rattus norvegicus [7]) | inhibition in vivo at 10 mg/kg (Rattus norvegicus [8]) | inhibition in vivo at 10 mg/kg (Rattus norvegicus [9]) | UI (Rattus norvegicus [10]) | inhibition in vivo at 10 mg/kg (Rattus norvegicus [11]) | inhibition in vivo at 10 mg/kg (Rattus norvegicus [12]) | inhibition in vivo at 10 mg/kg (Rattus norvegicus [13]) | inhibition in vivo at 10 mg/kg (Rattus norvegicus [14]) | inhibition in vivo at 10 mg/kg (Rattus norvegicus [16]) | inhibition in vivo at 10 mg/kg (Rattus norvegicus [18]) | inhibition in vivo at 10 mg/kg (Rattus norvegicus [19]) | other results
5 | COC(=O)C1=C(C)NC(C)=C(C(=O)OC)C1c1ccccc1[N+](=O)[O-] [NIFEDIPINE] |  | 5.63 | 5.69 | 10.7% |  |  | 4.89% |  | 23.1% | 54.2% |  |  | 0.54 | 52% |  | 14.2% | 41.8% | 47.6% | 32.9% | 19.1% | inhibition in vivo at 10 mg/kg (Rattus norvegicus [30]): 6.22%; inhibition in vivo at 10 mg/kg (Rattus norvegicus [31]): 37.3%; inhibition in vivo at 10 mg/kg (Rattus norvegicus [32]): 16%; inhibition in vivo at 10 mg/kg (Rattus norvegicus [33]): 26.7%; inhibition in vivo at 10 mg/kg (Rattus norvegicus [34]): 53.8%; inhibition in vivo at 10 mg/kg (Rattus norvegicus [35]): 13.8%
